pIC50: −log10 of the molar value.
Legend:
[1] = tested on: J774.A1; assay: Antiproliferative activity against mouse J774A1 cells after 72 hrs by MTT conversion assay; type: cell-based; conditions: J774.A1, 72 h
Outline: (§1)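 Cells (3.4 × 10^4 per well) adhered 2 h at 37 °C, 5% CO2; medium replaced with fresh medium and 1:4 serial dilutions of test compound added, then incubated 72 h; 6-mercaptopurine serial dilutions in some experiments. Viability by MTT conversion, OD read at 620 nm; % dead cells = 100 − (OD treated/OD control) × 100.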

[2] = tested on: HEK293; assay: Antiproliferative activity against HEK293 cells after 72 hrs by MTT conversion assay; type: cell-based, Homo sapiens; conditions: for IC50: hek293; for pIC50: Homo sapiens, HEK293, 72 h, read-out: IC50; outline: as §1
[3] = tested on: WEHI-164; assay: Antiproliferative activity against mouse WEHI164 cells after 72 hrs by MTT conversion assay; type: functional, cell-based; conditions: for IC50: wehi-164; for pIC50: Mus musculus, WEHI-164, 72 h, read-out: IC50; outline: as §1

Row | Compound | pIC50 [1] | IC50 [2] | IC50 [3] | pIC50 [2] | pIC50 [3]
1 | CC(=O)N[C@H]1[C@H](O[C@H]2CC[C@]3(C)[C@H]4CC=C5[C@@H]6CC(C)(C)CC[C@]6(C(=O)O[C@@H]6O[C@H](COC(C)=O)[C@@H](O)[C@H](O[C@@H]7OC[C@@H](O)[C@H](O)[C@H]7O)[C@H]6O[C@@H]6OC[C@@H](O)[C@H](O[C@@H]7OC[C@](O)(CO)[C@H]7O)[C@H]6O)[C@H](O)C[C@@]5(C)[C@]4(C)CC[C@H]3C2(C)C)O[C@H](CO[C@@H]2OC[C@H](O)[C@H](O[C@@H]3OC[C@@H](O)[C@H](O)[C@H]3O)[C@H]2O)[C@@H](O[C@@H]2O[C@H](CO)[C@@H](O)[C@H](O)[C@H]2O)[C@@H]1O | 5.54 | Not Traceable | Not Traceable |  | 
2 | C=C[C@@](C)(O)CC/C=C(\C)C(=O)O[C@@H]1[C@@H](OC(=O)/C=C/c2ccccc2)[C@H](O[C@H]2[C@H](O)[C@@H](COC(C)=O)O[C@@H](OC(=O)[C@]34CCC(C)(C)C[C@H]3C3=CC[C@@H]5[C@@]6(C)CC[C@H](O[C@@H]7O[C@H](CO[C@@H]8OC[C@H](O)[C@H](O[C@@H]9OC[C@@H](O)[C@H](O)[C@H]9O)[C@H]8O)[C@@H](O[C@@H]8O[C@H](CO)[C@@H](O)[C@H](O)[C@H]8O)[C@H](O)[C@H]7NC(C)=O)C(C)(C)[C@@H]6CC[C@@]5(C)[C@]3(C)C[C@H]4O)[C@@H]2O[C@@H]2OC[C@@H](O)[C@H](O[C@@H]3OC[C@](O)(CO)[C@H]3O)[C@H]2O)OC[C@H]1O | 6.08 |  |  | 6.44 | 6.42
3 | CC(=O)N[C@H]1[C@H](O[C@H]2CC[C@]3(C)[C@H]4CC=C5[C@@H]6CC(C)(C)CC[C@]6(C(=O)O[C@@H]6O[C@H](CO)[C@@H](O)[C@H](O[C@@H]7OC[C@@H](O)[C@H](O)[C@H]7O)[C@H]6O[C@@H]6OC[C@@H](O)[C@H](O[C@@H]7OC[C@](O)(CO)[C@H]7O)[C@H]6O)[C@H](O)C[C@@]5(C)[C@]4(C)CC[C@H]3C2(C)C)O[C@H](CO[C@@H]2OC[C@H](O)[C@H](O[C@@H]3OC[C@@H](O)[C@H](O)[C@H]3O)[C@H]2O)[C@@H](O[C@@H]2O[C@H](CO)[C@@H](O)[C@H](O)[C@H]2O)[C@@H]1O | 5.92 | Not Traceable | Not Traceable |  | 
4 | C=C[C@](C)(O)CC/C=C(\C)C(=O)O[C@@H]1[C@@H](O)[C@H](O[C@H]2[C@H](O)[C@@H](COC(C)=O)O[C@@H](OC(=O)[C@]34CCC(C)(C)C[C@H]3C3=CC[C@@H]5[C@@]6(C)CC[C@H](O[C@@H]7O[C@H](CO[C@@H]8OC[C@H](O)[C@H](O[C@@H]9OC[C@@H](O)[C@H](O)[C@H]9O)[C@H]8O)[C@@H](O[C@@H]8O[C@H](CO)[C@@H](O)[C@H](O)[C@H]8O)[C@H](O)[C@H]7NC(C)=O)C(C)(C)[C@@H]6CC[C@@]5(C)[C@]3(C)C[C@H]4O)[C@@H]2O[C@@H]2OC[C@@H](O)[C@H](O[C@@H]3OC[C@](O)(CO)[C@H]3O)[C@H]2O)OC[C@H]1O | 6.28 |  |  | 6.57 | 6.31
5 | CC(=O)N[C@H]1[C@H](O[C@H]2CC[C@]3(C)[C@H]4CC=C5[C@@H]6CC(C)(C)CC[C@]6(C(=O)O[C@@H]6O[C@H](COC(C)=O)[C@@H](O)[C@H](O[C@@H]7OC[C@@H](O)[C@H](O)[C@H]7O)[C@H]6O[C@@H]6OC[C@@H](O)[C@H](O[C@@H]7OC[C@](O)(CO)[C@H]7O)[C@H]6O)[C@H](O)C[C@@]5(C)[C@]4(C)CC[C@H]3C2(C)C)O[C@H](CO[C@@H]2OC[C@H](O)[C@H](O[C@@H]3OC[C@H](O)[C@H](O)[C@H]3O)[C@H]2O)[C@@H](O[C@@H]2O[C@H](CO)[C@@H](O)[C@H](O)[C@H]2O)[C@@H]1O | 5.51 | Not Traceable | Not Traceable |  | 
6 | C=C[C@](C)(O)CC/C=C(\C)C(=O)O[C@@H]1[C@@H](O)[C@H](O[C@H]2[C@H](O)[C@@H](COC(C)=O)O[C@@H](OC(=O)[C@]34C[C@H](O)C(C)(C)C[C@H]3C3=CC[C@@H]5[C@@]6(C)CC[C@H](O[C@@H]7O[C@H](CO[C@@H]8OC[C@H](O)[C@H](O[C@@H]9OC[C@@H](O)[C@H](O)[C@H]9O)[C@H]8O)[C@@H](O[C@@H]8O[C@H](CO)[C@@H](O)[C@H](O)[C@H]8O)[C@H](O)[C@H]7NC(C)=O)C(C)(C)[C@@H]6CC[C@@]5(C)[C@]3(C)C[C@H]4O)[C@@H]2O[C@@H]2OC[C@@H](O)[C@H](O[C@@H]3OC[C@](O)(CO)[C@H]3O)[C@H]2O)OC[C@H]1O | 7.51 |  |  | 6.60 | 7.00
7 | C=C[C@@](C)(O)CC/C=C(\C)C(=O)O[C@@H]1[C@@H](OC(=O)/C=C/c2ccccc2)[C@H](O[C@H]2[C@H](O)[C@@H](COC(C)=O)O[C@@H](OC(=O)[C@]34C[C@H](O)C(C)(C)C[C@H]3C3=CC[C@@H]5[C@@]6(C)CC[C@H](O[C@@H]7O[C@H](CO[C@@H]8OC[C@H](O)[C@H](O[C@@H]9OC[C@H](O)[C@H](O)[C@H]9O)[C@H]8O)[C@@H](O[C@@H]8O[C@H](CO)[C@@H](O)[C@H](O)[C@H]8O)[C@H](O)[C@H]7NC(C)=O)C(C)(C)[C@@H]6CC[C@@]5(C)[C@]3(C)C[C@H]4O)[C@@H]2O[C@@H]2OC[C@@H](O)[C@H](O[C@@H]3OC[C@](O)(CO)[C@H]3O)[C@H]2O)OC[C@H]1O | 5.52 |  |  | 5.55 | 5.57
8 | CC(=O)N[C@H]1[C@H](O[C@H]2CC[C@]3(C)[C@H]4CC=C5[C@@H]6CC(C)(C)[C@@H](O)C[C@]6(C(=O)O[C@@H]6O[C@H](COC(C)=O)[C@@H](O)[C@H](O[C@@H]7OC[C@@H](O)[C@H](O)[C@H]7O)[C@H]6O[C@@H]6OC[C@@H](O)[C@H](O[C@@H]7OC[C@](O)(CO)[C@H]7O)[C@H]6O)[C@H](O)C[C@@]5(C)[C@]4(C)CC[C@H]3C2(C)C)O[C@H](CO[C@@H]2OC[C@H](O)[C@H](O[C@@H]3OC[C@@H](O)[C@H](O)[C@H]3O)[C@H]2O)[C@@H](O[C@@H]2O[C@H](CO)[C@@H](O)[C@H](O)[C@H]2O)[C@@H]1O | 5.66 |  |  | 5.41 | 5.70
9 | CC(=O)N[C@H]1[C@H](O[C@H]2CC[C@]3(C)[C@H]4CC=C5[C@@H]6CC(C)(C)CC[C@]6(C(=O)O[C@@H]6O[C@H](COC(C)=O)[C@@H](O)[C@H](O[C@@H]7OC[C@@H](O)[C@H](O)[C@H]7OC(=O)/C=C/c7ccccc7)[C@H]6O[C@@H]6OC[C@@H](O)[C@H](O[C@@H]7OC[C@](O)(CO)[C@H]7O)[C@H]6O)[C@H](O)C[C@@]5(C)[C@]4(C)CC[C@H]3C2(C)C)O[C@H](CO[C@@H]2OC[C@H](O)[C@H](O[C@@H]3OC[C@@H](O)[C@H](O)[C@H]3O)[C@H]2O)[C@@H](O[C@@H]2O[C@H](CO)[C@@H](O)[C@H](O)[C@H]2O)[C@@H]1O | 6.01 |  |  | 6.25 | 6.03
